Screening results from PubChem BioAssay.
V-ATPase pH: alters yeast V-ATPase proton transport | S. cerevisiae, pHLuorin cytosolic pH fluorescence | response, % at 10 µM | hit rate 0.37% among 350,000; in the data active means response mostly above about 7.3%, no sharp cut-off; inactive means mostly below about 5.4%; further: actives read high
TbMetRS inhib: Trypanosoma brucei MetRS inhibition; purified T. brucei MetRS, ATP depletion, Kinase-Glo luminescence; AID 624268; inhibition, % at 11.9 µM; hit rate 0.4% among 360,000;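 active means inhibition above a per-plate cutoff of the control wells' mean inhibition plus 3 SD, cut at about 5.5% in these data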
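Material – parasite MetRS enzyme · Medium – HEPES-MgCl2-KCl buffer plus DTT, spermine, BSA, pyrophosphatase · Reagent – ATP, methionine and E. coli bulk tRNA substrates · Times – 15 min enzyme-compound preincubation, 2 h reaction, 10 min detection, 25 °C · Measured by – luminescence of leftover ATP · Evaluation – percent inhibition relative to median high and low control wells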
UPR XBP1 act: adaptive UPR (XBP1) activation; CHO-XBP1 luciferase reporter, IRE1-XBP1 UPR activation, luminescence; percent of tunicamycin response, DMSO as zero; activation, % at 20 µM; AID 463104; hit rate 0.33% among 330,000;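 active means versus positive control, 20 µM dose yields 30% or more activation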
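incubation = overnight seeding at 37 °C, 6 h compound treatment at 37 °C | assay system = CHO-XBP1 cells stably carrying IRE1-XBP1-driven luciferase reporter | input = 1000 cells per well | detection = luciferase luminescence | dosing = single point, 20 µM final compound, 1% DMSO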
CHOP inh: inhibitors of CHOP induction in ER stress response; hit rate 3.8% among 220,000; AID 2732; inhibition, % at 10 µM; CHO-K1 CHOP-promoter luciferase, tunicamycin-induced, 15-18 h;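 active means compounds that reduced the stress-induced luciferase reporter signal by more than about 70% of percent inhibition, limit read from the data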
UPR CHOP act: apoptotic UPR (CHOP) activation; hit rate 0.34% among 330,000; activation, % at 10 µM; CHO-CHOP luciferase reporter, luminescence; percent of tunicamycin response over DMSO baseline;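 active means at 10 µM dose, activation of 40% or more, normalized to positive control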
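Material: CHO-CHOP cells, stable luciferase reporter of PERK-eIF2a-CHOP signalling; quantity: 500 reporter cells seeded per well; buffer or medium: F12 medium containing 10% fetal bovine serum; compound: one dose, 10 µM in 0.5% DMSO; incubation: 6 h compound treatment, 37 °C; measured by: Steady-Glo luciferase luminescence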
Numbers stand for hits; - = inactive; . = no result shown. The sample as a whole holds a higher share of hits than the screen did.

SMILES	V-ATPase pH	TbMetRS inhib	UPR XBP1 act	CHOP inh	UPR CHOP act
CCn1cc(C(=O)NC(C)C23CC4CC(CC(C4)C2)C3)cn1 (stereo not drawn)	-	-	-	-	-
NNC(=O)c1c[nH]c2ccc(OCc3ccccc3)cc12	-	-	-	.	-
CC1(C)CC(=O)C=C(c2ccc(-c3ccc4[nH]ccc4c3)cc2)C1=O	-	-	.	.	.
CCc1ccc(-c2cn3nc(C)c(C)nc3n2)cc1	-	-	-	92	-
CCOc1nc(Nc2ccc(OC)c(Cl)c2)nc(N2CCN(c3ccc(OC)cc3)CC2)n1	-	-	-	74	-
FC(F)(F)c1cc(-c2cccs2)nc2nc(N3CCOCC3)sc12	-	-	-	94	-
COc1ccc(CC(=O)OCC(=O)NC2CCCC(C)C2C)cc1 (stereo not drawn)	-	-	-	.	-
NC(=O)c1ccc(/C=N/O)[n+](Cc2ccccc2)c1	-	-	-	.	-
CCOc1ccc(Oc2ccc(C(F)(F)F)cc2N)cc1	-	-	-	78	-
Cc1cc(C)cc(NCc2cc(=O)oc3cc(C)c(O)cc23)c1	-	-	-	.	-
Cc1ccc(OCC(=O)NC(=S)Nc2ccccn2)c(Br)c1	-	-	-	.	-
O=C(Cn1ncc(Cl)c(Cl)c1=O)Nc1ccc2c(c1)OCO2	-	-	-	.	-
CC(C)Nc1nc(Oc2ccc(Cl)cc2)cc(C(F)(F)F)n1	-	-	-	74	-
Cc1ccc(N2C(=S)N=C(Nc3ccccc3C)C23CCOC(C)(C)C3)cc1 (stereo not drawn)	-	-	-	84	-
Cc1noc(NS(=O)(=O)c2ccc(NC(=O)c3cc(F)c(F)c(F)c3F)cc2)c1C	-	-	-	.	-
COc1cc2cc(C(c3nnnn3C3CCCCC3)N(C)C3CCCCC3)c(=O)[nH]c2cc1OC (stereo not drawn)	-	-	-	84	-
COc1ccccc1OCc1cc(C(=O)N(C)CCC2CCCCO2)no1 (stereo not drawn)	-	-	-	.	-
Cc1nn(CCCC(=O)Nc2sc3c(c2C#N)CCC3)c(C)c1[N+](=O)[O-]	-	-	-	-	-
Cc1cccc(N2CCN(C(=O)COc3cccc4c3OC(C)(C)C4)CC2)c1C	-	-	-	78.9	-
Cc1nc(-c2cccnc2)sc1C(=O)Nc1ccc(Cl)cc1	-	-	-	81	-
Cc1cccc(NC(=O)CCc2ccc(S(=O)(=O)NC3CCCCC3)cc2)c1	-	-	-	72	-
O=C(NCc1ccco1)c1cccn2c(=O)c3cc4ccccc4cc3nc12	.	.	.	-	.
CCc1nc2ccc(C(=O)N(C)C(C)C)cn2c1N(CCC(C)C)CCN(C)C	.	-	.	.	.
CNc1ncnc2c1ncn2[C@H]1CN(Cc2ccc3c(c2)OCO3)C[C@@H](CO)O1	.	-	.	.	.
CCCCCCSC1=C(C#N)C(c2ccccc2)CC(=O)N1 (stereo not drawn)	-	-	-	77	-
SMILES	V-ATPase pH	TbMetRS inhib	UPR XBP1 act	CHOP inh	UPR CHOP act
Cc1nn(CC(=O)Nc2sc3c(c2C#N)CCC(C(C)(C)C)C3)c(C)c1[N+](=O)[O-] (stereo not drawn)	-	-	-	89	-
CCOC(=O)C1(Cc2ccc(OC)cc2)CCN(C(=O)c2cc(C)on2)CC1	-	-	-	.	-
O=[N+]([O-])c1ccccc1OCc1nc(-c2cccs2)no1	-	-	-	-	-
COc1ccc(CNc2nc3c(c(=O)n(Cc4ccc(Br)cc4)c(=O)n3C)n2C)cc1	-	-	-	73	-
Cc1ccc(-c2ccc(S(=O)(=O)NCc3ccco3)cc2)cc1	-	-	-	75	-
COc1cc(/C=C(\C#N)C(=O)c2ccc(O)c(O)c2)cc(I)c1O	-	-	-	85.7	-
C(=N\Nc1nc2ccccc2s1)/c1ccccn1	-	.	-	101	-
COc1ccc(N2CCN(C(=S)NCc3ccccc3)CC2)cc1	-	-	-	-	-
O=C(CCCc1nc(-c2ccccc2Cl)no1)N1CCOCC1	-	-	-	-	-
C[C@@H]1CN([C@H](C)CO)C(=O)c2cc(Br)cnc2O[C@@H]1CN(C)Cc1ccc(-c2ccccc2)cc1	-	-	.	.	.
CCOc1ccc(C(=O)N[C@H](C(=O)Nc2cccc(S(=O)(=O)N3CCCCC3)c2)C(C)C)cc1	-	-	-	85	-
O=C(Cn1cnc2c(NC(=O)OCc3ccccc3)ncnc21)NCCN1CCOCC1	-	-	-	.	-
Cc1nn(Cc2ccc(F)cc2)c2sc(C(=O)Nc3nccs3)cc12	-	-	-	93	-
COc1cc2c(=O)n(Cc3ccccc3)c(=O)n(CC(=O)NCc3ccco3)c2cc1OC	-	-	.	70.9	.
COc1ccc(S(=O)(=O)N=N/C=C2\C=CC=CN2O)cc1OC	-	-	.	.	.
CCOC(=O)N1CCN(C(=O)CSCC(=O)Nc2nc(-c3ccc(-c4ccccc4)cc3)cs2)CC1	-	-	-	85	-
CCOC(=O)c1c(NC(=O)CN2CCCCC2)sc(CN(C)C)c1-c1ccccc1	-	-	-	-	-
CCCOc1ncnc2c1[nH]c1ccccc12	-	-	-	72	-
O=Cc1ccc(-c2cccc(C(=O)O)c2)o1	-	-	-	-	-
O=C(N/N=C/c1cccc2ccccc12)c1ccc(CN2CCOCC2)cc1	-	-	-	.	-
O=C(Nc1cc(S(=O)(=O)Nc2ccc(Cl)cc2)ccc1N1CCCCC1)c1ccc(F)cc1Cl	-	-	-	-	-
CCCNC(=O)c1cc(C2CCCN(C(=O)c3ccc(NC(C)=O)cc3)C2)on1 (stereo not drawn)	.	-	.	.	.
CCc1ccc2nc(NC(=O)c3ccc(N4C(=O)CCC4=O)cc3)sc2c1	-	-	-	80	-
CC1CCN(C(=O)COC(=O)Cc2c[nH]c3ccccc23)CC1	13	-	-	.	-
Cc1cc(/C=C2\SC(=O)N(CC(=O)Nc3ccccc3F)C2=O)c(C)n1C	-	-	-	84.9	-
SMILES	V-ATPase pH	TbMetRS inhib	UPR XBP1 act	CHOP inh	UPR CHOP act
CCc1ccc(OCC(=O)NNCC(=O)Nc2ccc(OC)cc2)cc1	-	-	-	.	-
O=S(=O)(Nc1nc2ccccc2nc1Nc1cccc(S(=O)(=O)N2CCCCC2)c1)c1ccccc1	-	-	-	75	-
O=C(NC1CCN(C(=S)NCc2ccco2)CC1)c1cccc(F)c1	-	-	-	-	-
Clc1ccc(Nc2nc(C3CC3)cs2)cc1	-	-	-	98	-
O=C(OCC(=O)N1CCN(c2ccccc2)CC1)c1ncc(Cl)c(Cl)c1Cl	-	-	-	.	-
CCOC(=O)c1c(C)[nH]c(C)c1C(=O)CSc1nc2ccccc2c(=O)n1-c1ccc(Cl)cc1	-	-	-	-	-
CC(C)n1c2ccccc2c2nc3ccccc3nc21	-	-	-	72	-
O=C(Cc1ccccc1)NCC(=O)Nc1ccccc1Br	-	-	-	.	-
